# Data from ChEMBL document CHEMBL1125416, “Synthesis and antiulcer activity of novel 5-(2-ethenyl substituted)-3(2H)-furanones” (1992).
# Key:
# Rattus norvegicus [1] = species on record: Rattus norvegicus; test: Effective dose that inhibits formation of induced gastric lesions.; format: functional; details: Stomach
# Method in brief: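 Male Sprague-Dawley rats (180–210 g), fasted 18–24 h with water allowed, dosed orally 1 h before absolute ethanol (1 mL/rat po) and killed 1 h later. Lesions scored blind by size (mm²) and number, expressed as % inhibition versus vehicle mean. Groups of ≥10 rats; Dunnett's test (p < 0.01).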
# Rattus norvegicus [2] = test: Evaluated for the duration of cytoprotective effect, in Ethanol-Necrosis model, that causes inhibition of ulceration. Absolute ethanol was administered at 4 hr after dosing; format: functional; parameters: concentration or dose not given beside the values
# Method in brief: (§1)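 Male Sprague-Dawley rats (180–210 g), fasted 18–24 h with water available, dosed orally with drug or vehicle 4, 6 or 8 h before absolute ethanol (1 mL per rat po). Rats killed 1 h after ethanol, stomachs kept moist with saline and scored blind by ulcer size (mm²) and number per size class. Percent inhibition is taken against the vehicle group mean score.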
# Rattus norvegicus [3] = test: Inhibitory activity against ethanol-induced lesions, which was administered after 1 hr of oral dosing in pylorus-ligated rat model.; format: functional
# Rattus norvegicus [4] = test: Inhibition against ethanol-induced lesions which was administered after 1 hr at a oral dosing of 25 mg/kg in pylorus-ligated rat model; format: functional
# Rattus norvegicus [5] = test: Inhibition against ethanol-induced lesions which was administered after 1 hr at a oral dosing of 10 mg/kg in pylorus-ligated rat model; format: functional
# Rattus norvegicus [6] = test: Compound was tested for inhibition against ethanol-induced lesions which was administered after 1 hr of oral dosing in rat ethanol-necrosis model
# Rattus norvegicus [7] = test: Inhibitory activity In acidified aspirin model at a dose of 40 mg/kg perorally; format: functional; details: route oral
# Method in brief: (§2)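 Male Sprague-Dawley rats (120–180 g), fasted 18–24 h with water ad libitum. Compound or vehicle given po (10 mL/kg) 30 min before acidified aspirin (aspirin powder in 0.35 M HCl, 5 mL/kg po). Stomachs excised 5 h after aspirin and graded by ulcer size and number. Percent inhibition versus vehicle, ≥10 rats per group.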
# Rattus norvegicus [8] = test: Evaluated for the duration of cytoprotective effect, in Ethanol-Necrosis model, that causes inhibition of ulceration. Absolute ethanol was administered at 8 hr after dosing; format: functional; parameters: concentration or dose not given beside the values; method in brief: as §1
# Rattus norvegicus [9] = test: Inhibitory activity In the indomethacin model at a dose of 111 mg/kg perorally; format: functional; details: route oral
# Method in brief: (§3)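 In male Sprague-Dawley rats (120–170 g) fasted 18 h with water ad libitum, oral test compound was given 30 min before indomethacin (20 mg/kg po). Rats killed by cervical dislocation 4 h later; stomachs opened along the greater curvature, rinsed, and lesions graded by size and number. Percent inhibition versus control, ≥10 rats per group.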
# Rattus norvegicus [10] = test: Compound was evaluated for the duration of cytoprotective effect, in Ethanol-Necrosis model, that causes inhibition of ulceration. Absolute ethanol was administered at 6 hr after dosing; format: functional; method in brief: as §1
# Rattus norvegicus [11] = test: Compound was evaluated for the duration of cytoprotective effect, in Ethanol-Necrosis model, that causes inhibition of ulceration. Absolute ethanol was administered at 8 hr after dosing; format: functional; method in brief: as §1
# Rattus norvegicus [12] = species on record: Rattus norvegicus; test: Inhibitory activity In the indomethacin model.; format: functional; method in brief: as §3
# Rattus norvegicus [13] = species on record: Rattus norvegicus; test: Inhibitory activity In acidified aspirin model; format: functional; method in brief: as §2
# Rattus norvegicus [14] = test: Inhibitory activity In the indomethacin model at a dose of 120 mg/kg perorally; format: functional; details: route oral; method in brief: as §3
# Rattus norvegicus [15] = test: Inhibitory activity in acidified aspirin model at a dose of 50 mg/kg perorally; format: functional; details: route oral; method in brief: as §2
# Rattus norvegicus [16] = test: Inhibitory activity In acidified aspirin model at a dose of 16 mg/kg perorally; format: functional; details: route oral; method in brief: as §2
# Rattus norvegicus [17] = test: Inhibitory activity in the indomethacin model at a dose of 40 mg/kg perorally; format: functional; details: route oral; method in brief: as §3
# Rattus norvegicus [18] = test: Compound was tested for inhibition against ethanol-induced lesions which was administered after 1 hr of at a oral dosing of 25 mg/kg in pylorus-ligated rat model; format: functional
smiles,measurement,setting,value
CC1(c2ccccc2)OC(/C=C/c2ccccn2)=CC1=O (configuration not stated),ED50,Rattus norvegicus [1],40 mg/kg
same,Inhibition,Rattus norvegicus [2],28%
same,ED50,Rattus norvegicus [3],5 mg/kg
CC1(C)OC(/C=C/c2ccc(C(F)(F)F)cc2)=CC1=O,inhibition in vivo at 25 mg/kg,Rattus norvegicus [4],30%
CC1(C)OC(/C=C/C=C/c2ccc(Cl)cc2)=CC1=O,inhibition in vivo at 10 mg/kg,Rattus norvegicus [5],33%
CSc1ccc(/C=C/C2=CC(=O)C(C)(C)O2)cc1,inhibition in vivo at 25 mg/kg,Rattus norvegicus [4],5%
CC1(C)OC(/C=C/c2ccc3ccccc3c2)=CC1=O,inhibition in vivo at 25 mg/kg,Rattus norvegicus [4],43%
CC1(c2ccccc2)OC(/C=C/c2ccncc2)=CC1=O (configuration not stated),ED50,Rattus norvegicus [1],24 mg/kg
same,Inhibition,Rattus norvegicus [2],31%
same,ED50,Rattus norvegicus [3],6 mg/kg
CC1(C)OC(c2ccc(C(F)(F)F)cc2)=CC1=O,inhibition in vivo at 25 mg/kg,Rattus norvegicus [4],39%
CC1(c2ccc(F)cc2)OC(/C=C/c2ccccn2)=CC1=O (configuration not stated),ED50,Rattus norvegicus [3],3.5 mg/kg
COc1ccc(C2=CC(=O)C(C)(C)O2)cc1,Inhibition,Rattus norvegicus [6],30%
CC1(c2ccc(F)cc2)OC(/C=C/c2ccc(C#N)cc2)=CC1=O (configuration not stated),inhibition in vivo at 10 mg/kg,Rattus norvegicus [5],1%
CC1(C)OC(/C=C/c2ccoc2)=CC1=O,inhibition in vivo at 10 mg/kg,Rattus norvegicus [5],32%
CC1(C)OC(/C=C/c2ccc(F)c(F)c2)=CC1=O,Inhibition,Rattus norvegicus [6],47%
CC1(C)OC(/C=C/c2ccccn2)=CC1=O,inhibition in vivo at 40 mg/kg,Rattus norvegicus [7],77%
same,ED50,Rattus norvegicus [1],40 mg/kg
same,Inhibition,Rattus norvegicus [2],67%
same,Inhibition,Rattus norvegicus [8],76%
same,inhibition in vivo at 111 mg/kg,Rattus norvegicus [9],72%
same,ED50,Rattus norvegicus [3],10 mg/kg
CC1(c2ccccc2)OC(/C=C/c2cccnc2)=CC1=O (configuration not stated),inhibition in vivo at 10 mg/kg,Rattus norvegicus [5],44%
C/C(=C\c1ccccc1)C1=CC(=O)C(C)(C)O1,inhibition in vivo at 10 mg/kg,Rattus norvegicus [5],0%
CC1(C)OC(/C=C/c2ccncc2)=CC1=O,Inhibition,Rattus norvegicus [10],46%
same,ED50,Rattus norvegicus [1],20 mg/kg
same,ED50,Rattus norvegicus [3],4 mg/kg
CC1(C)OC(c2ccc(Br)cc2)=CC1=O,inhibition in vivo at 25 mg/kg,Rattus norvegicus [4],36%
CC1(C)OC(/C=C/c2ccc(S(C)(=O)=O)cc2)=CC1=O,inhibition in vivo at 25 mg/kg,Rattus norvegicus [4],56%
CC1(C)OC(/C=C/c2cc3ccccc3s2)=CC1=O,inhibition in vivo at 10 mg/kg,Rattus norvegicus [5],17%
CC1(C)OC(/C=C/c2ccc(Cl)c(Cl)c2)=CC1=O,inhibition in vivo at 25 mg/kg,Rattus norvegicus [4],45%
CC1(C)OC(/C=C/c2ccc(F)cc2)=CC1=O,Inhibition,Rattus norvegicus [10],50%
same,ED50,Rattus norvegicus [1],50 mg/kg
same,Inhibition,Rattus norvegicus [2],61%
same,Inhibition,Rattus norvegicus [8],25%
same,ED50,Rattus norvegicus [3],11 mg/kg
CC(=O)c1ccc2c(c1)C(=O)C1(CC1)O2 [SPIZOFURONE],Inhibition,Rattus norvegicus [10],44%
same,Inhibition,Rattus norvegicus [11],0%
same,Inhibition,Rattus norvegicus [12],95%
same,ED50,Rattus norvegicus [1],100 mg/kg
same,Inhibition,Rattus norvegicus [2],72%
same,Inhibition,Rattus norvegicus [13],78%
same,ED50,Rattus norvegicus [3],10 mg/kg
CC1(C)OC(c2ccc(Cl)cc2)=CC1=O,inhibition in vivo at 25 mg/kg,Rattus norvegicus [4],29%
CC1(C)OC(/C=C/c2ccc(Cl)cc2)=CC1=O,ED50,Rattus norvegicus [1],40 mg/kg
same,Inhibition,Rattus norvegicus [2],51%
CC1(C)OC(/C=C/c2ccc(C#N)cc2)=CC1=O,inhibition in vivo at 120 mg/kg,Rattus norvegicus [14],70%
same,ED50,Rattus norvegicus [1],50 mg/kg
same,inhibition in vivo at 50 mg/kg,Rattus norvegicus [15],23%
same,Inhibition,Rattus norvegicus [8],66%
same,ED50,Rattus norvegicus [3],12 mg/kg
CC1(C)OC(/C=C/c2cc(Cl)cc(Cl)c2)=CC1=O,inhibition in vivo at 25 mg/kg,Rattus norvegicus [4],63%
CC1(c2ccc(F)cc2)OC(/C=C/c2ccsc2)=CC1=O (configuration not stated),inhibition in vivo at 10 mg/kg,Rattus norvegicus [5],22%
Cn1cccc1/C=C/C1=CC(=O)C(C)(C)O1,inhibition in vivo at 10 mg/kg,Rattus norvegicus [5],32%
CC1(C)OC(/C=C/c2cnccn2)=CC1=O,inhibition in vivo at 10 mg/kg,Rattus norvegicus [5],56%
CC1(C)OC(/C=C/c2ccsc2)=CC1=O,inhibition in vivo at 16 mg/kg,Rattus norvegicus [16],0%
same,ED50,Rattus norvegicus [1],16 mg/kg
same,inhibition in vivo at 40 mg/kg,Rattus norvegicus [17],65%
same,Inhibition,Rattus norvegicus [8],62%
same,ED50,Rattus norvegicus [3],4 mg/kg
CC1(C)OC(/C=C/c2ccc(Br)cc2)=CC1=O,ED50,Rattus norvegicus [3],18 mg/kg
CC1(C)OC(/C=C/c2ccnc3ccccc23)=CC1=O,ED50,Rattus norvegicus [3],2.5 mg/kg
CC1(C)OC(c2ccccc2)=CC1=O,ED50,Rattus norvegicus [3],19 mg/kg
CC1(C)OC(/C=C/c2cccc(C#N)c2)=CC1=O,inhibition in vivo at 10 mg/kg,Rattus norvegicus [5],68%
CC1(c2ccccc2)OC(/C=C/c2ccc(C#N)cc2)=CC1=O (configuration not stated),inhibition in vivo at 10 mg/kg,Rattus norvegicus [5],4%
CC1(c2ccccc2)OC(/C=C/c2ccsc2)=CC1=O (configuration not stated),inhibition in vivo at 10 mg/kg,Rattus norvegicus [5],0%
CC1(C)OC(/C=C/c2cccs2)=CC1=O,inhibition in vivo at 25 mg/kg,Rattus norvegicus [18],1%
CC1(C)OC(/C=C/c2ccc(F)cc2F)=CC1=O,ED50,Rattus norvegicus [1],100 mg/kg
same,Inhibition,Rattus norvegicus [2],42%
same,ED50,Rattus norvegicus [3],11 mg/kg
CC1(C)OC(/C=C/c2cccnc2)=CC1=O,Inhibition,Rattus norvegicus [10],60%
same,ED50,Rattus norvegicus [1],40 mg/kg
same,Inhibition,Rattus norvegicus [2],43%
same,Inhibition,Rattus norvegicus [8],40%
same,ED50,Rattus norvegicus [3],9 mg/kg
CC1(C)OC(/C=C/c2ccc(Cl)cc2Cl)=CC1=O,inhibition in vivo at 25 mg/kg,Rattus norvegicus [4],20%
CC1(C)OC(/C=C/c2ccccc2)=CC1=O,ED50,Rattus norvegicus [3],17 mg/kg
